# Experimental data published in ChEMBL document CHEMBL1156054, “Allosteric functional switch of neurokinin A-mediated signaling at the neurokinin NK2 receptor: structural exploration” (J Med Chem, 2009).
# Calls of active or inactive are those of the source. No cut-off for these calls is given here.
# Columns and labels:
# [1] = target: T1, Substance-K receptor (Rattus norvegicus) (UniProt P16610); experiment: Inhibition of NKA-Bo binding to rat NK2 receptor expressed in HEK293 cells at 10 uM by FRET assay relative to neurokinin A; format: cell-based
# T1 sequence (whole entry): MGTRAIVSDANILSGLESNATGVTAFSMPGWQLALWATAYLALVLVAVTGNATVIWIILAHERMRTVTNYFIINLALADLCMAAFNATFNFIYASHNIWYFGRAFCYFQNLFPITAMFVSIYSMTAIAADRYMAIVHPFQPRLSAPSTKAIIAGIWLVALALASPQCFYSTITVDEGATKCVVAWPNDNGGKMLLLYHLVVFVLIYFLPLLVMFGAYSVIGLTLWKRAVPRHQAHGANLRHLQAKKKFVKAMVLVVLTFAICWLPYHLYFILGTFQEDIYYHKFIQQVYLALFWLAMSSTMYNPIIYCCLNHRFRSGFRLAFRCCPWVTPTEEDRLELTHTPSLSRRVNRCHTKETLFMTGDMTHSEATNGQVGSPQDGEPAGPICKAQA
# Summary of the method: (§1)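 HEK293 cells stably expressing EGFP-fused rat NK2 receptor (hygromycin B 500 μg/mL selection) are suspended in Hepes-BSA buffer, pH 7.4, with protease inhibitors. EGFP emission is read at 510 nm with 470 nm excitation. 20 nM NKA-Bo is added at 50 s, compound (10 μM) at 450 s for 150 s, then excess unlabeled NKA at 600 s.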
# [2] = target: T1, Substance-K receptor (Rattus norvegicus); experiment: Allosteric modulation of rat NK2 receptor expressed in HEK293 cells assessed as formation of active receptor calcium-triggering conformation at 10 uM in presence of 20nM NKA-Bo by FRET assay; format: functional, cell-based; summary of the method: as §1
# [3] = target: T1, Substance-K receptor (Rattus norvegicus); experiment: Allosteric modulation of rat NK2 receptor expressed in HEK293 cells assessed as enhancement of neurokinin A-induced intracellular calcium level at 20 uM by spectrofluorimetry; format: functional, cell-based
# [4] = target: T1, Substance-K receptor (Rattus norvegicus); experiment: Allosteric modulation of rat NK2 receptor expressed in HEK293 cells assessed as reduction of neurokinin A-induced cAMP production at 10 uM by radioimmunoassay; format: functional, cell-based; parameters: scale not given: the % may be the effect or the level left
# Summary of the method: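 HEK293 cells expressing NK2 receptor are seeded at 50000 on collagen-coated wells and cultured 3 days (~80% confluency). They are stimulated with increasing NKA concentrations with or without 10 μM compound. The reaction is stopped with ice-cold 0.2 M HCl and cAMP is measured by radioimmunoassay. Values are mean ± SD of six determinations; the change in maximal response amplitude is reported.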
# [5] = target: T1, Substance-K receptor (Rattus norvegicus); experiment: Allosteric modulation of rat NK2 receptor expressed in HEK293 cells assessed as formation of active receptor cAMP-producing conformation at 50 uM in presence of 20nM NKA-Bo by FRET assay; format: functional, cell-based
# [6] = target: T1, Substance-K receptor (Rattus norvegicus); experiment: Allosteric modulation of rat NK2 receptor expressed in HEK293 cells assessed as formation of active receptor calcium-triggering conformation at 50 uM in presence of 20nM NKA-Bo by FRET assay; format: functional, cell-based
# [7] = target: T1, Substance-K receptor (Rattus norvegicus); experiment: Allosteric modulation of rat NK2 receptor expressed in HEK293 cells assessed as formation of active receptor cAMP-producing conformation at 10 uM in presence of 20nM NKA-Bo by FRET assay; format: functional, cell-based; summary of the method: as §1
SMILES,inhibition [1] [%],Activity [2] [%],also measured
O=C(CN(Cc1ccccc1)Cc1ccc2ccccc2c1)OCCc1ccccc1,0,46,–
CCCCNC(=O)CN(Cc1ccccc1)Cc1ccc2ccccc2c1,0,54,–
CN1CCN(C(=O)CN(Cc2ccccc2)Cc2ccc3ccccc3c2)CC1,0,58,–
N#CCN(Cc1ccccc1)Cc1ccc(Cl)cc1,0,53,–
N#CCN(Cc1ccc(I)cc1)Cc1ccc2ccccc2c1,0,47,–
COc1ccc(CN(CC#N)Cc2ccccc2)cc1,0,49,–
CCOC(=O)CN(Cc1ccccc1)Cc1ccc2ccccc2c1,0,51,–
O=C(O)CN(Cc1ccccc1)Cc1ccc2ccccc2c1,0,35,–
N#CCN(Cc1ccccc1)Cc1cnc2ccccc2c1,21,46,–
COc1ccc(CN(CC#N)Cc2ccc3ccccc3c2)cc1,0,54,–
N#CCN(Cc1ccc(Br)cc1)Cc1ccc2ccccc2c1,0,45,–
N#CCN(Cc1ccc2ccccc2c1)Cc1ccccc1Br,0,43,–
c1ccc(CN(Cc2ccc3ccccc3c2)c2cccnc2)cc1,0,59,–
CCOC(=O)CCCCN(Cc1ccccc1)Cc1ccc2ccccc2c1,0,52,–
CCCCCCCCCCCCCCCCOC(=O)CN(Cc1ccccc1)Cc1ccc2ccccc2c1,0,38,–
O=C(CN(Cc1ccccc1)Cc1ccc2ccccc2c1)OCCO,0,53,–
N#CCN(Cc1ccc(CCc2ccccc2)cc1)Cc1ccc2ccccc2c1,20,39,–
O=C(CN(Cc1ccccc1)Cc1ccc2ccccc2c1)N1CCCCC1,0,44,–
O=C(CN(Cc1ccccc1)Cc1ccc2ccccc2c1)N1CCN(c2ccccc2)CC1,0,43,–
N#CCN(C/C=C/c1ccccc1)Cc1ccccc1,0,47,–
O=C(O)CCCCN(Cc1ccccc1)Cc1ccc2ccccc2c1,0,44,–
N#CCN(Cc1ccccc1)Cc1cccc(Cl)c1,0,45,–
N#CCCCN(Cc1ccccc1)Cc1ccc2ccccc2c1,0,68,Emax [3]: 120%; Activity [4]: 47%
N#CCN(Cc1ccccc1)Cc1ccc2ccccc2c1,0,50,Activity [5]: 5%; Activity [6]: 95%; Activity [3]: inactive; Activity [7]: 50%; Activity [4]: 33%
c1ccc(CN(Cc2ccc3ccccc3c2)c2ccccn2)cc1,17,56,–
O=C(CN(Cc1ccccc1)Cc1ccc2ccccc2c1)OCCN1CCOCC1,0,42,–
N#CCN(Cc1ccccc1)Cc1ccc2ccccc2n1,0,47,–
c1ccc(CN(Cc2ccc3ccccc3c2)c2ccncn2)cc1,34,61,–
N#CCN(Cc1ccccc1)Cc1ccc(C(F)(F)F)cc1,0,48,–
C#CCN(Cc1ccccc1)Cc1ccc2ccccc2c1,0,51,–
